High-throughput results from PubChem.
Only some compounds are listed: those with a hit (about 1.8% of all), similar ones and a draw of the others.
CHRM5 agonist: agonists of human muscarinic M5 receptor (CHRM5); P08912; CHO-K1 hM5 cells, Fluo-8 calcium fluorescence; 0% DMSO wells, 100% maximal acetylcholine response; activation, % at 3 µM; 360,000 compounds, 0.19% hits;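 active = activation above the run's mean over test compounds plus 3 SD, cut at about 23% in these data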;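 note: signal is peak over basal fluorescence ratio across the kinetic read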
CHRM5 PAM: potentiates acetylcholine response at human M5 receptor; P08912; CHO-K1 hM5, Fluo-8 calcium, ACh EC20 PAM; 0% = ACh EC20, 100% = ACh EC100; activation, % at 3 µM; 360,000 compounds, 0.3% hits;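 active = activation above the run cutoff, the mean activation of all test compounds plus 3 SD, cut at about 18% in these data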
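System – CHO-K1 hM5 cells · Compound – 3 µM, single dose · Incubation – compound preincubation 140 s before EC20 acetylcholine addition · Technique – Fluo-8 calcium fluorescence · Measure – Max/basal fluorescence ratio as % of EC20–EC100 ACh window · Benchmarks – low control EC20 acetylcholine (0%), high control EC100 acetylcholine (100%) · Replication – singlicate, one well per test compound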
M4 ag: CHRM4 agonism in calcium assay. P08173. CHO-K1 hM4/Gqi5, Fluo-8 calcium fluorescence; vehicle 0%, full acetylcholine response 100%. activation, % at 3 µM. 360,000 compounds, 0.14% hits. AID 624127;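 active = activation above the run mean over all test wells plus 3 SD, cut at about 32% in these data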;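 note: peak over basal fluorescence ratio per well then scaled between controls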
Target sequence (P08173 whole entry, looked up): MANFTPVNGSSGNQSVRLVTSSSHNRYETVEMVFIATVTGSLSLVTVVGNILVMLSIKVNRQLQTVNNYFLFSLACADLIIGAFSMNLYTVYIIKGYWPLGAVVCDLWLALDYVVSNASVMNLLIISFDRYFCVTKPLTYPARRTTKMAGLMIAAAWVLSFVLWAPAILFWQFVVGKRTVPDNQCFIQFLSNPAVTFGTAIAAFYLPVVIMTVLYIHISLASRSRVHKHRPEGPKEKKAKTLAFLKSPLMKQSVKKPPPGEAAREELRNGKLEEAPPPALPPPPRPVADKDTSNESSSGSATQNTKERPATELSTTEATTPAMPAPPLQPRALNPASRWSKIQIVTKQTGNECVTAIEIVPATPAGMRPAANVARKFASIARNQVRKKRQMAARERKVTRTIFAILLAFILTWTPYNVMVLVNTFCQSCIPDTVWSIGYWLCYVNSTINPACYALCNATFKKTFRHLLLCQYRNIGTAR
M4 antag: CHRM4 antagonism in calcium assay | inhibition, % at 3 µM | 360,000 compounds, 0.73% hits | P08173 | AID 624125 | CHO-hM4 cells, ACh EC80, Fluo-8 calcium fluorescence;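 active = inhibition above its plate's cutoff, the mean inhibition of sample wells plus 3 SD, cut at about 27% in these data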
M4 PAM: potentiates acetylcholine response at human M4 receptor. activation, % at 3 µM. AID 624126. CHO-K1 hM4/Gqi5, Fluo-8 calcium fluorescence, ACh EC20; 0% = ACh EC20, 100% = maximal ACh. 360,000 compounds, 0.4% hits. P08173;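 active = activation above its plate's cutoff, the mean activation of sample wells plus 3 SD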
M5 antag: blocks acetylcholine activation of human M5 receptor; P08912; AID 624040; inhibition, % at 3 µM; 360,000 compounds, 0.59% hits; CHO-hM5 cells, Fluo-8 calcium fluorescence, ACh EC80;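 active = inhibition above a per-plate cutoff, the mean of that plate's test compounds plus 3 SD, cut at about 27% in these data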
A number is an active result; . = inactive; + = active, no number; ! = not confirmed by another sample.

SMILES | CHRM5 agonist | CHRM5 PAM | M4 ag | M4 antag | M4 PAM | M5 antag
COc1ccccc1CN1CCC(CNS(=O)(=O)c2cc(-c3onc(C)c3C)ccc2OC)CC1 | . | . | . | 42.3 | . | .
CN(C)c1ccc(-c2csc(C(O)c3cccc(Cl)c3)n2)cc1 (centres undefined) | . | . | 47.4 | . | . | .
O=C(CNC(=O)c1ccc(F)cc1)c1ccc(Cl)cc1 | . | . | . | . | . | .
CC(C)Oc1ccc(C(=O)NC(Cc2c[nH]c3ccccc23)C(=O)NN)cc1 (centres undefined) | . | . | . | . | . | .
COc1ccc(CN(C(C)=O)c2cc(C)c([N+](=O)[O-])cc2OC)cc1OC | . | . | . | . | . | .
CCN(CC)c1ccc2c(Cl)c(Br)c(=O)oc2c1 | 28 | . | . | 62 | . | 70
Cc1cc(C)n(CC(=O)c2ccc(Br)cc2)c(=O)c1C#N | . | . | . | . | . | .
COc1ccc(CCC(=O)NC(C)c2ccccc2)cc1OC (centres undefined) | . | . | . | . | . | .
C[C@H](CO)N1C[C@H](C)[C@H](CN(C)S(=O)(=O)c2ccc(F)cc2)Oc2ncc(Br)cc2C1=O | . | . | . | . | . | .
CC(C)CCC1CC(CSC(=N)N)OC1=O (centres undefined) | . | 21.0 | . | . | . | .
S=C(Nc1ccccc1Cl)NC1CCN(Cc2ccccc2)CC1 | . | . | . | . | . | .
COCC(C)n1c(SCc2cc(=O)n3cc(C)ccc3n2)nc2ccccc2c1=O (centres undefined) | . | . | . | . | . | .
CC1(c2ccc(OC(F)F)cc2)NC(=O)N(CC(=O)Nc2ccccc2)C1=O (centres undefined) | 44 | . | 67 | . | . | .
Nc1ncnc2c1ncn2[C@H]1C[C@H](O)[C@@H](COP(=O)(O)O)O1 | . | . | . | 30.4 | . | .
CCNC(=O)C1(c2ccccc2)CCCC1 | . | . | . | . | . | .
O=C(CCC(=O)N1CCN(c2ccc(C(F)(F)F)cn2)CC1)c1cccs1 | . | . | . | . | . | .
CCN(CC)CCNC(=O)c1ccc(NC(=O)c2cccc(S(=O)(=O)N3c4ccccc4CC3C)c2)cc1 (centres undefined) | . | . | . | 97.1 | . | 98.3
COc1cc(NCCCn2cnc(C(=O)Nc3ccc(C)c(C)c3)n2)cc(OC)c1OC | . | . | . | . | . | .
CCn1c(=O)c([N+](=O)[O-])c(Cl)c2ccccc21 | . | . | . | 39 | . | .
COc1ccc(C2CC(=O)c3cnn(-c4nc(C)cc(C)n4)c3C2)cc1OC (centres undefined) | . | 44.2 | . | . | . | .
Cn1cnc2c1c(=O)n(Cc1cccc(Cl)c1)c(=O)n2C | . | . | . | . | . | .
COc1ccc(NS(=O)(=O)c2csc(C(=O)N3CCCC3)c2)c(OC)c1 | . | . | . | . | . | .
COc1cccc(Nc2ncccc2C(=O)Nc2ccccc2)c1 | . | 18.9 | . | . | . | .
CC(Nc1nc(-c2cccnc2)nc2ccccc12)c1ccc(F)cc1 (centres undefined) | . | . | . | . | . | .
CCNC(=O)C1(C)CCN(C(=O)c2ccc(C)c(F)c2)C1 (centres undefined) | . | . | . | . | . | .
SMILES | CHRM5 agonist | CHRM5 PAM | M4 ag | M4 antag | M4 PAM | M5 antag
CC1CN(C(=O)c2ccccc2OCc2ccccc2Cl)CC(C)O1 (centres undefined) | . | . | . | . | . | .
CN(C)/C=C(\C#N)C(=O)N/N=C/c1ccccc1 | . | 18.3 | . | . | . | .
S=C(NCc1ccc(Cl)cc1)NC1CCN(Cc2ccccc2)CC1 | . | . | 45 | 27 | . | .
Nc1ccc2cc3[nH]c4cc(N)ccc4c3nc2c1 | 101.2 | . | . | 32.3 | . | 67.6
Cc1ccccc1N(Cc1nnc2n1CCCCC2)C(=O)Nc1ccccc1 | . | . | . | . | 27 | .
Cc1ccc(Cn2ccc(=O)c(OCc3ccccc3)c2C)cc1 | . | 22 | . | . | . | .
COc1ccccc1C1(O)C(=O)Nc2ccccc21 (centres undefined) | . | . | . | . | 15 | .
CC(=O)N1CCN(C(=O)c2cccc(S(=O)(=O)N3c4ccccc4CC3C)c2)CC1 (centres undefined) | . | . | . | . | 15.8 | .
Cc1ccc(/C(O)=C2\C(=O)C(=O)N(CCN(C)C)C2c2ccccc2F)cc1 (centres undefined) | . | . | . | . | . | .
CCCCN(C(=O)C(C)N1C(=O)c2ccccc2C1=O)c1c(N)n(CCCC)c(=O)[nH]c1=O (centres undefined) | . | . | . | . | . | .
S=C(NCc1cccnc1)Nc1cc(Cl)cc(Cl)c1 | . | . | . | . | . | 30.4
Cc1cc([N+](=O)[O-])ccc1NC(=O)CN1C2CCC1CC(NC(=O)NC13CC4CC(CC(C4)C1)C3)C2 (centres undefined) | . | . | . | . | . | .
N/C(=N\OC(=O)c1cccc([N+](=O)[O-])c1)c1cccnc1 | . | . | . | . | 25.0 | .
Cc1sc2nc(C3CC3)nc(N3CCN(C(=O)c4ccc(F)cc4)CC3)c2c1C | . | . | . | . | 18.2 | .
C/C(=N\OCc1ccc(C#N)cc1)c1ccccc1 | . | . | . | . | . | .
CCOc1cc(OCC)cc(C(=O)N2CCC[C@H]2C(=O)N2CCC[C@H]2C(=O)NCc2cccc(OC)c2)c1 | . | . | . | . | . | .
Cc1nc(N)c(Cc2ccc(Cl)cc2Cl)c(N)n1 | . | . | 36 | . | . | 28
Cc1cn([C@H]2C[C@H](O)[C@@H](/C=C/C(=O)NCCN3CCOCC3)O2)c(=O)[nH]c1=O | . | . | . | . | . | .
CCOC(=O)/C(=C/c1c2ccccc2cc2ccccc12)NC(=O)c1ccccc1 | . | . | . | . | . | .
CCOC(=O)c1c(NC(=O)COC(=O)CCNS(=O)(=O)c2ccccc2)sc(C(=O)NC)c1C | . | . | . | . | . | .
O=c1c2cc(NC(=S)NCCCN3CCC(Cc4ccccc4)CC3)ccc2nc2n1CCCCC2 | . | . | . | 44.0 | . | .
